The values that follow come from ChEMBL document CHEMBL5252534, “Discovery of a Noncovalent, Mutant-Selective Epidermal Growth Factor Receptor Inhibitor” (J Med Chem, 2016).

Data set [1] can be described thus: Aqueous kinetic solubility of compound in PBS buffer at pH 7.4 at 100 uM incubated for 24 hrs by LC/CLND analysis. Particulars: read-out: Kinetic_solubility. Format: physicochemical. Put shortly:
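Kinetic aqueous solubility measured at pH 7.4.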

In data set [2] the target is T1, Epidermal growth factor receptor (Homo sapiens, UniProt P00533, 746-750DEL). Description: Inhibition of human EGFR del (746 to 750) mutant assessed as apparent inhibition constant using Fl-EEPLYWSFPAKKK-CONH2 as substrate preincubated for 30 mins followed by addition of substrate and measured after 30 mins by Morrison plot analysis. As to conditions: read-out: Ki(app). Put shortly: (§1)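 Biochemical kinase Ki determination; reported values are geometric means of at least two independent experiments.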
T1 sequence (P00533 whole entry, looked up, stated change not applied): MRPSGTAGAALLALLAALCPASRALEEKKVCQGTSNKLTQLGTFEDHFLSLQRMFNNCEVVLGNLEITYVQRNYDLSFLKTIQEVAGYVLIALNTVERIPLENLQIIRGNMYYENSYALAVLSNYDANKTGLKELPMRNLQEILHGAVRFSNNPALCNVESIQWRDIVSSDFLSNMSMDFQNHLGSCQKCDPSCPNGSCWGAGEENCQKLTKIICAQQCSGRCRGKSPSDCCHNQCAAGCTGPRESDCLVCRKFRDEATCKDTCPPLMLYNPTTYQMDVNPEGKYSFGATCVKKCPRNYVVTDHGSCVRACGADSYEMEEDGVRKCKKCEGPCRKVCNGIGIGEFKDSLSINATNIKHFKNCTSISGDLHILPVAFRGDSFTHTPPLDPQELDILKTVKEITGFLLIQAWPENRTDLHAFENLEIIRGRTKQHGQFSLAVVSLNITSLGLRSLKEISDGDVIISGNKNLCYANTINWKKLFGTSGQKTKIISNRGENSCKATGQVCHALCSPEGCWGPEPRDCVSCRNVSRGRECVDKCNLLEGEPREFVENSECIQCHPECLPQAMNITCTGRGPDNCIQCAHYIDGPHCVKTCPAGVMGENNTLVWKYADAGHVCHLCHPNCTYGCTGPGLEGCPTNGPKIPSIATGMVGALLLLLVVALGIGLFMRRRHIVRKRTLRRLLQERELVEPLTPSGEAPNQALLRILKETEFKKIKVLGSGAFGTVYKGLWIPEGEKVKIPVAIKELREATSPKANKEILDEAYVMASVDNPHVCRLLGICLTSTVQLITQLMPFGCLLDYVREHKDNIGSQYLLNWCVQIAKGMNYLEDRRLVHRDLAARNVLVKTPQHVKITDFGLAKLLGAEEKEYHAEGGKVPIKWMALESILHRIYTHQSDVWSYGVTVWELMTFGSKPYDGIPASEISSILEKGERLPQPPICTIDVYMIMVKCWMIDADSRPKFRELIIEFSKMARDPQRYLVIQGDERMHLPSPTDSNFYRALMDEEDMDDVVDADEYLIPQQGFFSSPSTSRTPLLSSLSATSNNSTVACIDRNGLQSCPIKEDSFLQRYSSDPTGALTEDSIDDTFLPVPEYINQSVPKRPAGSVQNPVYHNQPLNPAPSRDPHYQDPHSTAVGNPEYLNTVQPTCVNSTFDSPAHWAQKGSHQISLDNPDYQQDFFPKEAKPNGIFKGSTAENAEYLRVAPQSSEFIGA

Data set [3] addresses T2, Epidermal growth factor receptor (Homo sapiens, UniProt P00533, L858R/T790M). Description: Inhibition of human EGFR T790M/L858R double mutant assessed as apparent inhibition constant using Fl-EEPLYWSFPAKKK-CONH2 as peptide substrate preincubated for 30 mins followed by addition of substrate and measured after 30 mins by Morrison plot analysis. As to conditions: read-out: Ki(app).

Data set [4] in a line: Apparent permeability across apical to basolateral side in dog MDCK cells. Format: ADME, cell-based, Canis lupus familiaris.
The target of data set [5] is Epidermal growth factor receptor (Homo sapiens, UniProt P00533, L858R). Description: Inhibition of human EGFR L858R mutant assessed as apparent inhibition constant using Fl-EEPLYWSFPAKKK-CONH2 peptide as substrate preincubated for 30 mins followed by addition of substrate and measured after 30 mins by Morrison plot analysis. Particulars: read-out: Ki(app). Put shortly: as §1
Sequence of Epidermal growth factor receptor (Homo sapiens, UniProt P00533, L858R) (P00533 25-1210 L858R limits assumed): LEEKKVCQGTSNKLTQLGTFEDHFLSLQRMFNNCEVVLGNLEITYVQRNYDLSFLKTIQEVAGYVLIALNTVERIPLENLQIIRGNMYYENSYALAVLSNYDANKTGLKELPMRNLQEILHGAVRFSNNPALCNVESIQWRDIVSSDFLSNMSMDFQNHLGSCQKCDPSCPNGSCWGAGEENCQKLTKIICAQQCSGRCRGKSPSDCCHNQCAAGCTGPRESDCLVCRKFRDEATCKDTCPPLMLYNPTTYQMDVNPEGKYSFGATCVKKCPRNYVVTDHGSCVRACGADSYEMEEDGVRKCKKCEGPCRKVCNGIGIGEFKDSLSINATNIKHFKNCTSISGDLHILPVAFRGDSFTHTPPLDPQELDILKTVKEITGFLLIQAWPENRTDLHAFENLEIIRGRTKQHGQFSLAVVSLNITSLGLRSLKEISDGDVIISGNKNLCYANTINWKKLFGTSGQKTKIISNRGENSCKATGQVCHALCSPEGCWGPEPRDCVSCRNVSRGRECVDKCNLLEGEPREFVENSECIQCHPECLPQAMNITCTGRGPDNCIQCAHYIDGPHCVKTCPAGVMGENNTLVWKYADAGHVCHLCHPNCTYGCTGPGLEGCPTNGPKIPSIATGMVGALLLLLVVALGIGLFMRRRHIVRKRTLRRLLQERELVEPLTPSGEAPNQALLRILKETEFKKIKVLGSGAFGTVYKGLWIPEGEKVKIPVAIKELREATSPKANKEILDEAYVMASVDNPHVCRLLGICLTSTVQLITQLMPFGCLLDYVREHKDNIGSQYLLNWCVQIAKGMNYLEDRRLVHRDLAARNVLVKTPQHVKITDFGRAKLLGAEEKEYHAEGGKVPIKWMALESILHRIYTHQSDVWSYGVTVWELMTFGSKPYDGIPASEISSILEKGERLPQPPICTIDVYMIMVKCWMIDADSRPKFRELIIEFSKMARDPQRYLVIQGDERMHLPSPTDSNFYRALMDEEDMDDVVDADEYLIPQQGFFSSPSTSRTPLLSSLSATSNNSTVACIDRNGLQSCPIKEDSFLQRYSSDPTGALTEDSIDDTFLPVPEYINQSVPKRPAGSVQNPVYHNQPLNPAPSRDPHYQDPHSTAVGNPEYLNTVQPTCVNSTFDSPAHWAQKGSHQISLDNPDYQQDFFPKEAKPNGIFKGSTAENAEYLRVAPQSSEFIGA

Data set [6] has as its target T3, Epidermal growth factor receptor (Homo sapiens, UniProt P00533). Description: Inhibition of wild type human EGFR assessed as apparent inhibition constant using Fl-EEPLYWSFPAKKK-CONH2 as substrate preincubated for 30 mins followed by addition of substrate and measured after 30 mins by Morrison plot analysis. Particulars: read-out: Ki(app).
Target sequence in this assay (P00533 whole entry, the tested form may be a part): as the sequence (P00533 whole entry, looked up, stated change not applied) above
Data set [7] concerns the target T4, Epidermal growth factor receptor (Homo sapiens, UniProt P00533, 746-750DEL/T790M). Description: Inhibition of human EGFR T790M/del (746 to 750 residues) mutant assessed as apparent inhibition constant using Fl-EEPLYWSFPAKKK-CONH2 peptide as substrate preincubated for 30 mins followed by addition of substrate and measured after 30 mins by Morrison plot analysis. As to conditions: read-out: Ki(app). Put shortly:
as §1

Data set [8] can be described thus: Clearance in human hepatocyte. Format: ADME, cell-based. As to conditions: hepatocytes. Put shortly:
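Cryopreserved human hepatocytes used; intrinsic clearance converted to predicted hepatic clearance as (Q × Clint)/(Q + Clint) using liver blood flow Q.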

Data set [9] can be described thus: Clearance in human liver microsomes. The format is ADME, Microsome. Put shortly: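 Incubation with human liver microsomes; intrinsic clearance scaled to predicted hepatic clearance as Clhep = (Q × Clint)/(Q + Clint), where Q is liver blood flow.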
Data set [10] addresses T1, Epidermal growth factor receptor. The format is cell-based, PC-9.
Data set [11] concerns the target T3, Epidermal growth factor receptor. Description: Inhibition of EGFR autophosphorylation in human NCI-H292 cells harboring harboring wild type EGFR preincubated for 60 mins followed by EGF stimulation and measured after 8 mins by SULFO-TAG based electrochemiluminescent assay. Format: cell-based.
Data set [12] has as its target T2, Epidermal growth factor receptor. Format: cell-based, NCI-H1975.
Data set [13] deals with T4, Epidermal growth factor receptor. Format: cell-based, PC-9/ER1.

SMILES strings stand for the structures. In brackets after ≈: the same amount, converted by molar mass.

T4 sequence (P00533 whole entry, looked up, stated change not applied, the tested form may be a part): as the sequence (P00533 whole entry, looked up, stated change not applied) above

In general, Papp A→B refers to the apparent permeability from the apical to the basolateral side of a cell layer. As to `CC(C)n1cc(C(=O)NC2COC2)c2cnc(Nc3ccnc(-c4cnn(S(=O)(=O)C5CC5)c4)n3)cc21`, the solubility kinetic at 24 h, 100 µM in [1] was found to be 7 µM (≈ 3.66 µg/mL). In addition, the Ki stood at 2 nM in [2]; 1.1 nM in data set [3]; 6.4 nM in data set [5]; 4.6 nM in [6]; 2 nM in [7]. Also, the Papp A→B in data set [4] stood at 2.3 ×10⁻⁶ cm/s.

For `CC(C)n1cc(C(=O)NC2CCOCC2)c2cnc(Nc3ccnc(-c4cnn(S(=O)(=O)C5CC5)c4)n3)cc21`, the solubility kinetic at 24 h, 100 µM in data set [1] came out at 11 µM (≈ 6.06 µg/mL). The Ki turned out to be 1.4 nM in data set [2]; 1.2 nM in data set [3]; 3.8 nM in [5]; 3.4 nM in data set [6]; 1.6 nM in data set [7]. Moreover, in data set [4], the Papp A→B is 4.6 ×10⁻⁶ cm/s.

Turning to `CC(C)n1cc(C(N)=O)c2cnc(Nc3ccnc(-c4cnn(S(=O)(=O)C5CC5)c4)n3)cc21`, in data set [1], the solubility kinetic at 24 h, 100 µM was under 1 µM. In addition, the Ki was 1.2 nM in [2]; 1.1 nM in [3]; 4.1 nM in [5]; 7.8 nM in data set [6]; 0.35 nM in [7]. The Papp A→B in data set [4] is 4.5 ×10⁻⁶ cm/s.

Turning to `Cc1nc2cnc(Nc3ccnc(-c4cnn(CC5CC5)c4)n3)cc2n1C(C)C`, the Ki in data set [3] stood at 34 nM; in data set [6] it was 1200 nM.

`CC(C)n1nc(N2CCC(O)CC2)c2cnc(Nc3ccnc(-c4cnn(S(=O)(=O)C5CC5)c4)n3)cc21`: the solubility kinetic at 24 h, 100 µM in [1] amounted to 1 µM (≈ 0.524 µg/mL). In data set [4], the Papp A→B turned out to be 12 ×10⁻⁶ cm/s. Moreover, the figures for the CLhep predicted in [8] and in [9] were 7.7 mL/min/kg and 7 mL/min/kg, respectively.

In general, IC50 refers to the concentration that inhibits the measured activity by half. Read a low IC50 as greater potency. With `CC(C)n1nc(N2CC(CO)C2)c2cnc(Nc3ccnc(-c4cnn(S(=O)(=O)C5CC5)c4)n3)cc21`, the IC50 was 28 nM in [10], 96 nM in [11], 19 nM in data set [12] and 8.1 nM in data set [13]. Besides, in [1], the solubility kinetic at 24 h, 100 µM was 3 µM (≈ 1.53 µg/mL). For the same compound, the Ki in data set [3] was under 0.6 nM; in [6], 2 nM. For the same compound, in data set [4], the Papp A→B came out at 8.1 ×10⁻⁶ cm/s. Also, the CLhep predicted is 13 mL/min/kg in [8] and 10 mL/min/kg in data set [9].

`Cc1nc2cnc(Nc3ccnc(-c4cnn(S(C)(=O)=O)c4)n3)cc2n1C(C)C`: the Ki worked out at 38 nM in data set [2], 126 nM in data set [5], 324 nM in [6] and 3.5 nM in data set [7].

In the case of `CC(C)n1nc(N2CCOCC2)c2cnc(Nc3ccnc(-c4cnn(S(=O)(=O)C5CC5)c4)n3)cc21`, the IC50 came out at 76 nM in data set [10], 850 nM in data set [11], 74 nM in data set [12] and 19 nM in data set [13]. In addition, the solubility kinetic at 24 h, 100 µM in [1] is 1 µM (≈ 0.51 µg/mL). In addition, the Ki in [3] was determined as 2.1 nM; in [6] it was 10 nM. In addition, the Papp A→B in data set [4] turned out to be 12 ×10⁻⁶ cm/s. In addition, the CLhep predicted is 6.7 mL/min/kg in [8] and 9.3 mL/min/kg in data set [9].

Turning to `CO[C@H]1CCN(c2nccc(Nc3cc4c(cn3)nc(C)n4C(C)C)n2)C[C@H]1F`, the Ki in [2] turned out to be 1800 nM; in data set [3] it was 3.6 nM; in data set [5], 608 nM; in data set [6], 896 nM; in data set [7] it was 41 nM.

In the case of `Cc1nc2cnc(Nc3ccnc(N4CC[C@H](O)[C@H](F)C4)n3)cc2n1C(C)C` (racemic), the Ki amounted to 1300 nM in data set [2], 1100 nM in [5] and 43 nM in data set [7]. Moreover, the Papp A→B in data set [4] is 19 ×10⁻⁶ cm/s. Further, the values for the CLhep predicted in data set [8] and in data set [9] were 9 mL/min/kg and 5.2 mL/min/kg, respectively.

For `COC1CCN(c2nccc(Nc3cc4c(cn3)c(C(N)=O)cn4C(C)C)n2)CC1`, the solubility kinetic at 24 h, 100 µM in data set [1] is 3 µM (≈ 1.23 µg/mL). For the same compound, the Ki in data set [2] is 323 nM; in data set [3], 5.3 nM; in data set [5] it was 363 nM; in data set [6] it was 167 nM; in [7], 27 nM. The Papp A→B in [4] amounted to 26 ×10⁻⁶ cm/s.

Consider `CC(C)c1nn(C(C)C)c2cc(Nc3ccnc(-c4cnn(S(=O)(=O)C5CC5)c4)n3)ncc12`, for which the IC50 in [10] was 3000 nM; in [11] it was over 10000 nM; in data set [12], 2400 nM; in data set [13], 910 nM. Moreover, the solubility kinetic at 24 h, 100 µM in data set [1] is under 1 µM. In [4], the Papp A→B came to 3.9 ×10⁻⁶ cm/s. For the same compound, in [6], the Ki is under 531 nM. Also, the CLhep predicted was 15 mL/min/kg in data set [8] and 8.5 mL/min/kg in data set [9].

As for `Cc1nc2cnc(Nc3ccnc(-c4cnn(S(=O)(=O)C5CC5)c4)n3)cc2n1C(C)C`, the Ki was 12 nM in [2], 43 nM in data set [5], 55 nM in data set [6] and 1.8 nM in data set [7]. In data set [4], the apical-to-basolateral permeability (Papp A→B) turned out to be 21 ×10⁻⁶ cm/s. Also, the CLhep predicted was 4 mL/min/kg in data set [8] and 7.7 mL/min/kg in data set [9].

With `COC1CCN(c2nccc(Nc3cc4c(cn3)c(C(N)=O)nn4C(C)C)n2)CC1`, the Ki in data set [6] was over 100 nM.

As to `CC[C@@H](C)n1nc(N2CC(C(C)(C)O)C2)c2cnc(Nc3ccnc(-c4cnn(S(=O)(=O)C5CC5)c4)n3)cc21`, the IC50 in data set [10] turned out to be 57 nM; in data set [11] it was 580 nM; in data set [12] it was 40 nM; in [13] it was 15 nM. In data set [1], the solubility kinetic at 24 h, 100 µM was 2 µM (≈ 1.1 µg/mL). Moreover, in [4], the Papp A→B came out at 19 ×10⁻⁶ cm/s. Moreover, the CLhep predicted in [8] was 7.8 mL/min/kg; in data set [9], 9.9 mL/min/kg.

Turning to `CC(C)n1nc(N2CC(C(C)(C)O)C2)c2cnc(Nc3ccnc(-c4cnn(S(=O)(=O)C5CC5)c4)n3)cc21`, the IC50 in data set [10] was 130 nM; in [11], 210 nM; in data set [12], 32 nM; in [13] it was 10 nM. The solubility kinetic at 24 h, 100 µM in [1] was under 1 µM. Besides, the Ki was under 0.6 nM in data set [3] and 7 nM in data set [6]. For the same compound, the Papp A→B in data set [4] came out at 20 ×10⁻⁶ cm/s. Moreover, the CLhep predicted is 7.1 mL/min/kg in [8] and 8.9 mL/min/kg in data set [9].

As for `CC(C)n1nc(N)c2cnc(Nc3ccnc(-c4cnn(S(=O)(=O)C5CC5)c4)n3)cc21`, the IC50 in [10] came to 80 nM; in [11], 3900 nM; in [12] it was 64 nM; in data set [13] it was 14 nM. The solubility kinetic at 24 h, 100 µM in data set [1] came to 2 µM (≈ 0.879 µg/mL). Besides, the Ki stood at 0.79 nM in data set [3] and 8.2 nM in data set [6]. For the same compound, the Papp A→B in data set [4] worked out at 16 ×10⁻⁶ cm/s. The CLhep predicted was 8.4 mL/min/kg in data set [8] and 13 mL/min/kg in data set [9].
